In ChEMBL document CHEMBL3351715, “Methylenedioxy flavonoids: assessment of cytotoxic and anti-cancer potential in human leukemia cells” (Eur J Med Chem, 2014):
Activity calls are given as the source filed them. The calls are words filed in the database; no cut-off is given here.

Key:
[1] = tested on: Jurkat; assay: Cytotoxicity against human Jurkat cells assessed as reduction in cell viability after 24 to 72 hrs by CellTiter-Glo luminescent cell viability assay; assay type: functional, cell-based
How it was run: (§1)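 Leukemia cells in RPMI/10% FCS at 37 °C, 5% CO2 treated for 24, 48 or 72 h. Equal volume of CellTiter-Glo reagent added, 10 min in the dark at RT, ATP luminescence converted to viable cell number. Normalized to untreated control (%), etoposide as positive control; mean ± SD of three determinations; IC50 from concentration-response.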

[2] = Cytotoxicity against human U937 cells assessed as reduction in cell viability at 10 to 50 uM after 72 hrs by CellTiter-Glo luminescent cell viability assay; assay type: functional, U-937; how it was run: as §1
[3] = Cytotoxicity against human U937 cells assessed as cell viability at 10 uM after 72 hrs by trypan blue staining assay; conditions: U-937, 72 h
[4] = tested on: PBMC; assay: Cytotoxicity against human PBMC assessed as reduction in cell viability at 10 to 50 after 24 to 72 hrs by CellTiter-Glo luminescent cell viability assay; assay type: cell-based
How it was run: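 PBMCs isolated from healthy donor buffy coats (blood diluted 1/3 in RPMI, Ficoll, 400 × g, 20 min), kept 24 h at 37 °C, 5% CO2, then treated 24–72 h. ATP read by CellTiter-Glo luminescence (10 min, dark, RT), normalized to untreated control (%); etoposide positive control; mean ± SD, n=3.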

[5] = Cytotoxicity against human U937 cells assessed as inhibition of cell proliferation at 30 uM after 72 hrs by trypan blue staining assay; assay type: functional; conditions: U-937, 72 h
How it was run: (§2)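 Trypan blue exclusion count of Jurkat, U937 or K562 cells (RPMI, 10% FCS, 37 °C, 5% CO2, 10 days' culture after thawing) exposed to compound from DMSO stock; controls received equal DMSO. Proliferation expressed relative to control; mean ± SD of three determinations, Student's t-test with p<0.05 taken as significant.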

[6] = Cytotoxicity against human U937 cells assessed as reduction in cell viability at 10 to 50 uM after 48 hrs by CellTiter-Glo luminescent cell viability assay; assay type: functional, U-937; how it was run: as §1
[7] = tested on: Jurkat; assay: Cytotoxicity against human Jurkat cells assessed as inhibition of cell proliferation at 50 uM after 72 hrs by trypan blue staining assay; assay type: functional; how it was run: as §2
[8] = tested on: K562; assay: Cytotoxicity against human K562 cells assessed as reduction in cell viability after 24 to 72 hrs by CellTiter-Glo luminescent cell viability assay; assay type: functional, cell-based; how it was run: as §1
[9] = tested on: Jurkat; assay: Cytotoxicity against human Jurkat cells assessed as inhibition of cell proliferation after 72 hrs by trypan blue staining assay; assay type: functional, cell-based; how it was run: as §2
[10] = tested on: K562; assay: Cytotoxicity against human K562 cells assessed as inhibition of cell proliferation at 10 to 50 uM after 8 to 72 hrs by trypan blue staining assay; assay type: functional, cell-based; how it was run: as §2
[11] = tested on: Jurkat; assay: Cytotoxicity against human Jurkat cells assessed as cell viability at 10 uM after 72 hrs by trypan blue staining assay
[12] = tested on: K562; assay: Cytotoxicity against human K562 cells assessed as inhibition of cell proliferation at 20 uM after 72 hrs by trypan blue staining assay; assay type: functional, cell-based; how it was run: as §2
[13] = tested on: K562; assay: Cytostatic effect against human K562 cells at >30 uM after 72 hrs by trypan blue staining assay; assay type: functional, cell-based; how it was run: as §2
[14] = tested on: Jurkat; assay: Cytotoxicity against human Jurkat cells assessed as reduction in cell viability after 72 hrs by CellTiter-Glo luminescent cell viability assay; assay type: functional, cell-based; how it was run: as §1
[15] = tested on: K562; assay: Cytotoxicity against human K562 cells assessed as reduction in cell viability after 72 hrs by CellTiter-Glo luminescent cell viability assay; assay type: functional, cell-based; conditions: K562, 72 h; how it was run: as §1
[16] = tested on: U-937; assay: Cytotoxicity against human U937 cells assessed as inhibition of cell viability at 20 uM after 72 hrs by trypan blue staining assay; assay type: functional, cell-based
[17] = tested on: Jurkat; assay: Induction of apoptosis in human Jurkat cells assessed as caspase-7 cleavage at 20 uM after 48 hrs Western blotting method; assay type: functional, cell-based
How it was run: (§3)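 Jurkat cells (10⁷ per sample) treated up to 48 h, lysed on ice in hypertonic detergent buffer with protease inhibitors, cleared at 15,000 × g, 15 min, 4 °C. Separated by 10% SDS-PAGE, transferred to nitrocellulose, probed with anti-caspase 3 or anti-caspase 7 (1/1000) and HRP secondary; β-actin loading control.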

[18] = tested on: Jurkat; assay: Induction of apoptosis in human Jurkat cells assessed as caspase-3 cleavage at 20 uM after 48 hrs Western blotting method; assay type: functional, cell-based; how it was run: as §3
[19] = Cytotoxicity against human U937 cells assessed as reduction in cell viability after 72 hrs by CellTiter-Glo luminescent cell viability assay; assay type: functional, cell-based; conditions: U-937, 72 h; how it was run: as §1

SMILES: COc1cc(/C=C/C(=O)c2ccc3c(c2O)OCO3)cc(OC)c1OC
- inhibition [1]: Dose-dependent effect
- inhibition (INH) [2]: 20%
- viability at 10 µM [3]: 64.4%
- Activity [4]: Non-toxic
- inhibition at 30 µM [5]: 41%
- inhibition (INH) [6]: 35%
- inhibition at 50 µM [7]: 70%
- inhibition [8]: inactive
- inhibition [9]: Dose-dependent effect
- inhibition [10]: inactive
- viability at 10 µM [11]: 56.1%

SMILES: COc1ccc(/C=C/C(=O)c2ccc3c(c2O)OCO3)cc1OC
- viability at 10 µM [3]: 69.3%
- viability at 10 µM [11]: 77.5%

SMILES: COc1ccc(-c2cc(=O)c3ccc4c(c3o2)OCO4)cc1OC
- viability at 10 µM [3]: 82.5%
- viability at 10 µM [11]: 87.9%

SMILES: COc1ccc(C2CC(=O)c3ccc4c(c3O2)OCO4)cc1 (configuration not stated)
- viability at 10 µM [3]: 81.7%
- viability at 10 µM [11]: 88.2%

SMILES: COc1cc(-c2cc(=O)c3ccc4c(c3o2)OCO4)cc(OC)c1OC
- viability at 10 µM [3]: 90.5%
- viability at 10 µM [11]: 76%

SMILES: COc1cc(C2CC(=O)c3ccc4c(c3O2)OCO4)cc(OC)c1OC (configuration not stated)
- viability at 10 µM [3]: 68.3%
- viability at 10 µM [11]: 69.7%

SMILES: COc1ccccc1-c1cc(=O)c2ccc3c(c2o1)OCO3
- viability at 10 µM [3]: 82.7%
- viability at 10 µM [11]: 91.6%

SMILES: COc1ccccc1/C=C/C(=O)c1ccc2c(c1O)OCO2
- inhibition [12]: Active
- Activity [13]: Active
- viability at 10 µM [3]: 55.4%
- IC50 [14]: 13.7 µM
- Activity [4]: Non-toxic
- IC50 [15]: 42.3 µM
- inhibition [16]: Active
- Activity [17]: Active
- Activity [18]: Active
- IC50 [19]: 11.4 µM
- viability at 10 µM [11]: 59%

SMILES: COc1ccccc1C1CC(=O)c2ccc3c(c2O1)OCO3 (configuration not stated)
- viability at 10 µM [3]: 74%
- viability at 10 µM [11]: 83.2%

SMILES: COc1ccc(/C=C/C(=O)c2ccc3c(c2O)OCO3)cc1
- viability at 10 µM [3]: 80.9%
- viability at 10 µM [11]: 80.6%

SMILES: COc1ccc(C2CC(=O)c3ccc4c(c3O2)OCO4)cc1OC (configuration not stated)
- viability at 10 µM [3]: 80.4%
- viability at 10 µM [11]: 74.9%

SMILES: COc1ccc(-c2cc(=O)c3ccc4c(c3o2)OCO4)cc1
- viability at 10 µM [3]: 76.5%
- viability at 10 µM [11]: 81.2%
